Data: ChEMBL document CHEMBL1124576 (J Med Chem, 1989)

Legend:
[1] = biological target: T1, Adrenergic receptor alpha-2 (Rattus norvegicus, UniProt P22086+P19328+P22909); assay: Binding affinity against alpha-2 adrenergic receptor in rat cerebral cortical membrane, determined using [3H]- yohimbine as the radioligand.
T1 sequence (P22086 whole entry): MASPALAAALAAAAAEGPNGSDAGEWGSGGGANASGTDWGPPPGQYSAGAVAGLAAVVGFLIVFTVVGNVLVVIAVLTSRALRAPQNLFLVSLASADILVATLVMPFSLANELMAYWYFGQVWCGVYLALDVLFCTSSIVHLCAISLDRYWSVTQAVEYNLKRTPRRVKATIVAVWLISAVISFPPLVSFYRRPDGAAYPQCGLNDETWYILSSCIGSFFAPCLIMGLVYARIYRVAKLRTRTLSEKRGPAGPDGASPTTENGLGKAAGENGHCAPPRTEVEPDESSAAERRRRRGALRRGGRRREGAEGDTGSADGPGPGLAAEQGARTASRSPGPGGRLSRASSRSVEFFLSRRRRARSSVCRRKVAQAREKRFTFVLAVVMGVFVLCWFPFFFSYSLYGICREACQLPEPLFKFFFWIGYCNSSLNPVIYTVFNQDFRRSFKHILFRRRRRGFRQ
T1 sequence (P19328 whole entry): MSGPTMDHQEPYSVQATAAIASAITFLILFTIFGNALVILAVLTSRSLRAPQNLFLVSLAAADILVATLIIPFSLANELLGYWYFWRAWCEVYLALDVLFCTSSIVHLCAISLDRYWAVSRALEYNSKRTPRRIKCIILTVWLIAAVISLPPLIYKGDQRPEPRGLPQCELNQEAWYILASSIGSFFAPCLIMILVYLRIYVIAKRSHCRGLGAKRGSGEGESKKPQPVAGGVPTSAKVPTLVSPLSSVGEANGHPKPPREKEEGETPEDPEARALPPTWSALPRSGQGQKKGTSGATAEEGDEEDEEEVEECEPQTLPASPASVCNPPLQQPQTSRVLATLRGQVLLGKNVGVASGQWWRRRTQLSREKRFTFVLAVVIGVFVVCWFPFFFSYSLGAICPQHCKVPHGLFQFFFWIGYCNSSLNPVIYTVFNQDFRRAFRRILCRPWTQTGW
T1 sequence (P22909 whole entry): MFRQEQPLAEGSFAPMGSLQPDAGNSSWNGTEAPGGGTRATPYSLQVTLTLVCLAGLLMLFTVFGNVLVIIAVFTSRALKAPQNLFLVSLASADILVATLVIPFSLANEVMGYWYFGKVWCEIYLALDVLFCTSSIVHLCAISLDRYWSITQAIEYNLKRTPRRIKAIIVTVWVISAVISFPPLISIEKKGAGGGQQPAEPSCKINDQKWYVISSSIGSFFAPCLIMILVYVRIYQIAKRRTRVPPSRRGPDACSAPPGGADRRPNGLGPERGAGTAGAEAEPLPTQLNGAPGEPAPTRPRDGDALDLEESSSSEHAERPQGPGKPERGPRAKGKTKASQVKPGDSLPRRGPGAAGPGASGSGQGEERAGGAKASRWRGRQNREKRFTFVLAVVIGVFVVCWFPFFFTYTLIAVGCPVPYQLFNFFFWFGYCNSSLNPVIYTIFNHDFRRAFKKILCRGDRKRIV

[2] = biological target: Adrenergic receptor alpha-2 (Cavia porcellus); assay: Ability to reverse inhibitory effects of UK-14304 on the contraction of guinea pig ileum as a measure of alpha-2 adrenergic receptor antagonism.
[3] = Antilog of pKi [3H]yohimbine minus PKi [3H]-prazosin was expressed as selectivity
[4] = Antilog of pKi [3H]-yohimbine minus pKi [3H]prazosin.
[5] = test system: Rattus norvegicus; assay: Reversal clonidine-induced mydriasis in rat, after oral administration; assay type: functional; conditions: read-out: ID50 (the source's name)
Procedure, shortened: (§1)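 Rats given clonidine to induce mydriasis; test agent dosed iv or orally. Pupillary diameter measured 10 min after dosing. Value is the dose […] that reduces pupil diameter to 50% of the clonidine-induced maximum. Means of five determinations, SD under 10%. Ratio is oral over iv dose.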

[6] = test system: Rattus norvegicus; assay: Reversal of clonidine-induced mydriasis in rat, after intravenous administration; assay type: functional; conditions: read-out: ID50 (the source's name); procedure, shortened: as §1
[7] = biological target: T2, Adrenergic receptor alpha-1 (Rattus norvegicus, UniProt P15823+P23944+P43140); assay: Binding affinity against alpha-1 adrenergic receptor in rat cerebral cortical membrane, determined using [3H]prazosin as the radioligand
T2 sequence (P15823 whole entry): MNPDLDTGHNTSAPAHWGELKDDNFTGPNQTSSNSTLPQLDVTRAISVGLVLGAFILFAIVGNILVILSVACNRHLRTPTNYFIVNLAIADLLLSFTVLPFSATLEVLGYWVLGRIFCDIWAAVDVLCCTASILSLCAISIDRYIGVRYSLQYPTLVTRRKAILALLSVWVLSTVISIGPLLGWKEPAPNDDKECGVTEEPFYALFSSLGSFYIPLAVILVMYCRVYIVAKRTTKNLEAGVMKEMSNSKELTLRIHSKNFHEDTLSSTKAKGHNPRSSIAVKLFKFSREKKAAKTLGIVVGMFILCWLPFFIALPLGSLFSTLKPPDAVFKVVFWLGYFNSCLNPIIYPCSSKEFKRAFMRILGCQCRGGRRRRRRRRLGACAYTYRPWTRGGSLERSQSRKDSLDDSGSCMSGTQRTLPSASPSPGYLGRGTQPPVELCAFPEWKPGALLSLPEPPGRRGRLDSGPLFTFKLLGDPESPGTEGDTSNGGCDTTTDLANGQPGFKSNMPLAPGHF
T2 sequence (P23944 whole entry): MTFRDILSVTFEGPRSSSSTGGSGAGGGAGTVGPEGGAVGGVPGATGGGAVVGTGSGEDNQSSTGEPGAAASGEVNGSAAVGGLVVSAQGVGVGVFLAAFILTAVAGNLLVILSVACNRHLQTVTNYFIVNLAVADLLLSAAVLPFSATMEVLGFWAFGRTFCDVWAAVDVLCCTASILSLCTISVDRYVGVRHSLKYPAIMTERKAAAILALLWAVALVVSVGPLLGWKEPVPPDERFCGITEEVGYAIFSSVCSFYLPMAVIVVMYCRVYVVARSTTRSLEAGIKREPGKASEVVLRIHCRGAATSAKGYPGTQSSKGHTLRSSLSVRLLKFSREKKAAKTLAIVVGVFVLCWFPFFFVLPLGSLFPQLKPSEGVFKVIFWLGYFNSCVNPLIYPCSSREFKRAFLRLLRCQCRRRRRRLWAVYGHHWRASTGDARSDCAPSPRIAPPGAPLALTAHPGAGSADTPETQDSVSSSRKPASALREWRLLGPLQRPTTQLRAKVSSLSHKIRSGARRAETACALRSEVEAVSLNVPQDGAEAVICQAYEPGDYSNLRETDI
T2 sequence (P43140 whole entry): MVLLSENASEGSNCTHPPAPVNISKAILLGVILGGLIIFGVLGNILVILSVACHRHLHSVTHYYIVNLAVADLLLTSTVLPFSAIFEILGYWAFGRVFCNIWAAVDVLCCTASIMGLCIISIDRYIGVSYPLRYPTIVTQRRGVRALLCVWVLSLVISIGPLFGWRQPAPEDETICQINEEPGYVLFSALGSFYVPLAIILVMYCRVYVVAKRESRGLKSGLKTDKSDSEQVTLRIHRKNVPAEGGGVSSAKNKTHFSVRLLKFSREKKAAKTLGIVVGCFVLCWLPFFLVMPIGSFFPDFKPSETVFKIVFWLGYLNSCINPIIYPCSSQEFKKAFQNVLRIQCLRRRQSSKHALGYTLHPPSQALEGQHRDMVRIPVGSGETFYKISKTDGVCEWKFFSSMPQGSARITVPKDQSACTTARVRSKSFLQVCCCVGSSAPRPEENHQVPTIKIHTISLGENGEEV

[8] = species on record: Oryctolagus cuniculus; assay: Inhibition of phenylephrine-induced contraction of the rabbit aorta as a measure of functional alpha-1-adrenoceptor antagonism; conditions: read-out: pA2 (converted)
Procedure, shortened: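 Rabbit aorta contracted with phenylephrine; alpha1 antagonism read as reversal of the contraction, expressed as pA2. Means of at least three separate determinations.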

[9] = Antilog of pA2 (Uk14304) minus PA2 (Phenylephrine) was expressed as selectivity; assay type: functional
Procedure, shortened: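 Guinea pig ileum contracted by field stimulation; alpha2 antagonism read as reversal of the inhibitory effect of UK-14304 on the contraction, expressed as pA2. Selectivity index is the antilog of pA2 (UK-14304) minus pA2 (phenylephrine). Means of at least three separate determinations.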

[10] = ratio of Oral and Intravenous inhibitory concentrations against reversal of clonidine-induced Mydriasis in rat was evaluated; assay type: functional; procedure, shortened: as §1
[11] = test system: Rattus norvegicus; assay: Beta-adrenoceptor binding density by administering 0.5 mg/kg (once daily for 14 days) in rats; assay type: functional
Procedure, shortened: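 Rats dosed 0.5 mg/kg once daily for 14 days. Cortical beta-adrenoceptor density measured as Bmax, fmol [3H]dihydroalprenolol bound per mg protein, and compared with untreated controls.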

Structure (SMILES)	Log Ki [1]	pA2 [2]	Selectivity [3]	Selectivity [4]	Log Ki [7]	ED50 [5] [mg/kg]	ED50 [6] [mg/kg]	Kb [8] [nM]	Selectivity [9]	Ratio [10]	Bmax [11] [fmol/mg]
COc1ccc2c(c1)CCN1C[C@@H]3CCCN(S(C)(=O)=O)[C@H]3C[C@H]21	-6.32	6.5	> 50	> 50	> -5	> 10	> 10	10000	–	–	–
c1ccc2c(c1)OCC(C1=NCCN1)O2 (stereo unspecified) [IDAZOXAN]	–	–	–	–	–	1.2	0.017	–	–	–	–
COC(=O)[C@@H]1[C@H]2C[C@H]3c4[nH]c5ccccc5c4CCN3C[C@@H]2CC[C@@H]1O [YOHIMBINE]	–	–	–	–	–	2.8	0.185	–	–	–	–

More lines, main results first:

Log Ki [1]	pA2 [2]	Selectivity [3]	Selectivity [4]	Log Ki [7]	Structure (SMILES)	ED50 [5] [mg/kg]	ED50 [6] [mg/kg]	Kb [8] [nM]	Selectivity [9]	Ratio [10]	Bmax [11] [fmol/mg]
-9.18	9.7	15000	–	-4.99	COc1ccc2c(c1)CCN1CC3CCCN(S(C)(=O)=O)C3CC21 (stereo unspecified)	0.21	0.013	> 1000	> 4000	16.2	–
-9.45	9.7	15000	–	-5.29	COc1ccc2c(c1)CCN1C[C@H]3CCCN(S(C)(=O)=O)[C@@H]3C[C@@H]21	0.095	0.0065	794	4000	14.6	57
